Among the data in ChEMBL document CHEMBL4428071 (J Med Chem, 2016) are GI50 values, retold here.

Each structure is given as a SMILES string.

The test system of series [1] is Mast/stem cell growth factor receptor Kit (Homo sapiens), P10721 [T670I]. The experiment in a line: Inhibition of TEL-fused cKIT T670I mutant (unknown origin) expressed in mouse BA/F3 cells assessed as cell growth inhibition after 72 hrs by cell titer-glo assay. It is filed as cell-based. In outline: (§1)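 Cells seeded at 3000 per well and exposed to serial compound dilutions for 72 h. Viability read by CellTiter-Glo luminescence and normalised to DMSO controls; mean of three independent measurements. BaF3 lines kept IL-3-free in RPMI 1640/10% FBS after retroviral transduction and puromycin selection. GIST lines grown in DMEM/10% FBS.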

The target in series [2] is Mast/stem cell growth factor receptor Kit (Homo sapiens, UniProt P10721). The experiment in a line: Inhibition of TEL-fused cKIT (unknown origin) expressed in mouse BA/F3 cells assessed as cell growth inhibition after 72 hrs by cell titer-glo assay. It counts as cell-based. A general note: Cellular ATP, detected with luciferase, serves as a proxy for viable cell number.

Series [3] can be described thus: Cytotoxicity mouse BA/F3 cells assessed as cell growth inhibition after 72 hrs by cell titer-glo assay. It is filed as cell-based, BaF3. In outline: as §1

Sequence of Mast/stem cell growth factor receptor Kit (P10721 whole entry, the tested form may be a part): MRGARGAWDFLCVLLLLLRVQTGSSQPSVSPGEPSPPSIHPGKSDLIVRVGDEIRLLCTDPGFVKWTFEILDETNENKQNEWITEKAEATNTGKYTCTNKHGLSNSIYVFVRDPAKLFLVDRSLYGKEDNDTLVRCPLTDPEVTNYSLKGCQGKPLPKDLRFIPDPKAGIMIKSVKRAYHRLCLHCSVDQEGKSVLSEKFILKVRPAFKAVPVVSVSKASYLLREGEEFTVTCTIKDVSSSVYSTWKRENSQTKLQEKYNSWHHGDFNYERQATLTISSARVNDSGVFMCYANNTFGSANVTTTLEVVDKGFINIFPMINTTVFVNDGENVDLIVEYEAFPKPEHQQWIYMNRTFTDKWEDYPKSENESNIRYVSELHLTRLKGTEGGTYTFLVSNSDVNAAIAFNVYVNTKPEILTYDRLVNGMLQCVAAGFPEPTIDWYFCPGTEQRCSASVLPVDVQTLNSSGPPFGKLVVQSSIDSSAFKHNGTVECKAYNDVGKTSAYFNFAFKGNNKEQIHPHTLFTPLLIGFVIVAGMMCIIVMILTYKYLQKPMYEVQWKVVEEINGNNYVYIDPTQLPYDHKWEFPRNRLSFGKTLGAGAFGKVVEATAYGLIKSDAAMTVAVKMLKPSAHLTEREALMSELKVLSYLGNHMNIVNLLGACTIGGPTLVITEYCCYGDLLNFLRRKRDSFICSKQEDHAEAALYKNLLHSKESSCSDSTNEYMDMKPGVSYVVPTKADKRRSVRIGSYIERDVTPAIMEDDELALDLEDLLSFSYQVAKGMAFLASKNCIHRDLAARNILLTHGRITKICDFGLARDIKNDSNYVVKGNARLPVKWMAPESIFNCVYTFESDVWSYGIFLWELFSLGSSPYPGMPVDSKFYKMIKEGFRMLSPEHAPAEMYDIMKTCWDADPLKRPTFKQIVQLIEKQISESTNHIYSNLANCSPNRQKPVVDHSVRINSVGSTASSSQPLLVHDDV
Sequence of Mast/stem cell growth factor receptor Kit (Homo sapiens), P10721 [T670I] (P10721 whole entry T670I, the tested form may be a part): as the sequence (P10721 whole entry, the tested form may be a part) above, with T670I counted along it

On to `COc1cc2nccc(Oc3cccc(NC(=O)Nc4ccc(N5CCC(NS(=O)(=O)C6CC6)CC5)c(C(F)(F)F)c4)c3)c2cc1OC`, for which the values for the GI50 in series [1] and in series [2] were 63 nM and 140 nM, respectively. For the same compound, the GI50 (usually the concentration giving 50% growth inhibition) at 72 h in series [3] is 1900 nM.
The corresponding values for `COc1cc2nccc(Oc3cccc(NC(=O)Nc4ccc(N5CCC(NC(=O)CN(C)C)CC5)c(C(F)(F)F)c4)c3)c2cc1OC` are 53 nM, 38 nM and 2900 nM.
As for `CCCS(=O)(=O)NC1CCN(c2ccc(NC(=O)Nc3cccc(Oc4ccnc5cc(OC)c(OC)cc45)c3)cc2C(F)(F)F)CC1`, the 50% growth inhibitory concentration (GI50) in series [1] came to 950 nM; in series [2], 59 nM. In addition, the concentration for 50% growth inhibition (GI50) at 72 h in series [3] stood at 4230 nM.
The corresponding values for `COc1cc2nccc(Oc3cccc(NC(=O)Nc4ccc(N5CCC(NC(=O)C6CCN(C(C)=O)CC6)CC5)c(C(F)(F)F)c4)c3)c2cc1OC` are 230 nM, 59 nM and 3400 nM.
The corresponding values for `COc1cc2nccc(Oc3cccc(NC(=O)Nc4ccc(N5CCC(CNC(=O)CCC6CCCCN6C)CC5)c(C(F)(F)F)c4)c3)c2cc1OC` (stereo not given) are 460 nM, 250 nM and 4400 nM.
The corresponding values for `COc1cc2nccc(Oc3cccc(NC(=O)Nc4ccc(N5CCC(NC(=O)C6CCNC(C)C6)CC5)c(C(F)(F)F)c4)c3)c2cc1OC` (stereo not given) are 650 nM, 460 nM and 4000 nM.
In the case of `COc1cc2nccc(Oc3cccc(NC(=O)Nc4ccc(N5CCC(NC(=O)CN6CCCCC6)CC5)c(C(F)(F)F)c4)c3)c2cc1OC`, the GI50 in series [1] turned out to be 37 nM; in series [2], 120 nM. Also, in series [3], the GI50 at 72 h was found to be 480 nM.
The corresponding values for `COc1cc2nccc(Oc3cccc(NC(=O)Nc4ccc(N5CCC(NC(=O)C(C)N)CC5)c(C(F)(F)F)c4)c3)c2cc1OC` (single isomer, unassigned) are 480 nM, 120 nM and 3000 nM.
For `COc1cc2nccc(Oc3cccc(NC(=O)Nc4ccc(N5CCC(NC(=O)C6=CCCCC6)CC5)c(C(F)(F)F)c4)c3)c2cc1OC` the same measures were 760 nM, 760 nM and 1100 nM.
`COc1cc2nccc(Oc3cccc(NC(=O)Nc4ccc(N5CCC(NC(=O)C6CCN(C(=O)C7CC7)CC6)CC5)c(C(F)(F)F)c4)c3)c2cc1OC`: the concentration for 50% growth inhibition (GI50) came out at 120 nM in series [1] and 130 nM in series [2]. Besides, the GI50 at 72 h in series [3] is 800 nM.
For `CCC(=O)NC1CCN(c2ccc(C(=O)Nc3cccc(Oc4ccnc5cc(OC)c(OC)cc45)c3)cc2C(F)(F)F)CC1` the same measures were 2700 nM, 400 nM and above 10000 nM.
For `COc1cc2nccc(Oc3cccc(NC(=O)Nc4ccc(N5CCC(NC(=O)CC(C)(C)C)CC5)c(C(F)(F)F)c4)c3)c2cc1OC` the same measures were 340 nM, 430 nM and above 10000 nM.
For `COc1cc2nccc(Oc3cccc(NC(=O)Nc4ccc(N5CCC(NC(=O)c6cccnc6)CC5)c(C(F)(F)F)c4)c3)c2cc1OC` the same measures were 321 nM, 20 nM and 7000 nM.
`CCS(=O)(=O)NC1CCN(c2ccc(NC(=O)Nc3cccc(Oc4ccnc5cc(OC)c(OC)cc45)c3)cc2C(F)(F)F)CC1`: the concentration for 50% growth inhibition (GI50) in series [1] turned out to be 330 nM; in series [2] it was 34 nM. For the same compound, in series [3], the GI50 at 72 h amounted to 6200 nM.
For `COc1cc2nccc(Oc3cccc(NC(=O)Nc4ccc(N5CCC(NC(=O)CCC6CCCCN6C)CC5)c(C(F)(F)F)c4)c3)c2cc1OC` (stereo not given) the same measures were 200 nM, 190 nM and 1200 nM.
The corresponding values for `COc1cc2nccc(Oc3cccc(NC(=O)Nc4ccc(N5CCC(NC(=O)CCN6CCOCC6)CC5)c(C(F)(F)F)c4)c3)c2cc1OC` are 59 nM, 42 nM and 3600 nM.
The corresponding values for `COc1cc2nccc(Oc3cccc(NC(=O)Nc4ccc(N5CCC(NS(C)(=O)=O)CC5)c(C(F)(F)F)c4)c3)c2cc1OC` are 3800 nM, 3900 nM and above 10000 nM.
Take `COc1cc2nccc(Oc3cccc(NC(=O)Nc4ccc(N5CCC(NC(=O)CN6CCCC(C)C6)CC5)c(C(F)(F)F)c4)c3)c2cc1OC` (stereo not given): the GI50 was found to be 200 nM in series [1] and 330 nM in series [2]. Moreover, the GI50 at 72 h in series [3] amounted to 870 nM.
For `CCC(=O)NC1CCN(c2ccc(NC(=O)Nc3cccc(Oc4ccnc5cc(OC)c(OC)cc45)c3)cc2)CC1` the same measures were above 10000 nM, above 10000 nM and above 10000 nM.
For `CCN1CCC(C(=O)NC2CCN(c3ccc(NC(=O)Nc4cccc(Oc5ccnc6cc(OC)c(OC)cc56)c4)cc3C(F)(F)F)CC2)CC1` the same measures were 87 nM, 39 nM and 1300 nM.
For `COc1cc2nccc(Oc3cccc(NC(=O)Nc4ccc(N5CCC(NC(C)=O)CC5)c(C(F)(F)F)c4)c3)c2cc1OC` the same measures were 46 nM, 110 nM and 7100 nM.
Turning to `CCC(=O)NC1CCCN(c2ccc(NC(=O)Nc3cccc(Oc4ccnc5cc(OC)c(OC)cc45)c3)cc2C(F)(F)F)C1` (stereo not given), the GI50 in series [1] is 920 nM; in series [2], 280 nM. The GI50 at 72 h in series [3] turned out to be 1310 nM.
As for `COc1cc2nccc(Oc3cccc(NC(=O)Nc4ccc(N5CCC(NC(=O)C6CCN(C)CC6)CC5)c(C(F)(F)F)c4)c3)c2cc1OC`, the GI50 in series [1] was 81 nM; in series [2] it was 160 nM. Further, the GI50 at 72 h in series [3] is 1700 nM.
The corresponding values for `CCC(=O)NC1CCN(c2ccc(NC(=O)Nc3cccc(Oc4ccnc5cc(OC)c(OC)cc45)c3)cc2C(F)(F)F)CC1` are 71 nM, 120 nM and 1500 nM.
For `COc1cc2nccc(Oc3cccc(NC(=O)Nc4ccc(N5CCC(NC(=O)CCN6CCCCC6)CC5)c(C(F)(F)F)c4)c3)c2cc1OC` the same measures were 260 nM, 440 nM and 7600 nM.
For `CCC(=O)Nc1ccc(N2CCC(NC(=O)Nc3cccc(Oc4ccnc5cc(OC)c(OC)cc45)c3)CC2)c(C(F)(F)F)c1` the same measures were above 10000 nM, 340 nM and above 10000 nM.
In the case of `COc1cc2nccc(Oc3cccc(NC(=O)Nc4ccc(N5CCC(NC(=O)C6CCCN(C(=O)OC(C)(C)C)C6)CC5)c(C(F)(F)F)c4)c3)c2cc1OC` (stereo not given), the 50% growth inhibitory concentration (GI50) is 170 nM in series [1] and 130 nM in series [2]. The GI50 at 72 h in series [3] stood at 510 nM.
For `COc1cc2nccc(Oc3cccc(NC(=O)Nc4ccc(N5CCC(NC(=O)CN)CC5)c(C(F)(F)F)c4)c3)c2cc1OC` the same measures were 581 nM, 130 nM and 5000 nM.
For `CCC(=O)NC1CCN(c2ccc(NC(=O)C3(C(=O)Nc4cccc(Oc5ccnc6cc(OC)c(OC)cc56)c4)CC3)cc2C(F)(F)F)CC1` the same measures were above 10000 nM, above 10000 nM and above 10000 nM.
For `COc1cc2nccc(Oc3cccc(NC(=O)Nc4ccc(N5CCC(NC(=O)C6CCOCC6)CC5)c(C(F)(F)F)c4)c3)c2cc1OC` the same measures were 83 nM, 87 nM and 2900 nM.
